Screens (PubChem BioAssay)
Cneo AK release: Cryptococcus neoformans lysis via adenylate kinase release | C. neoformans lysis, adenylate kinase release luminescence, 4 h; normalised: neutral wells 0, clomiphene wells 100 | lysis activity, % at 15 µM | 360,000 tested, 0.2% active;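 active = mean lysis activity across replicates of at least 80%, whatever share of replicates individually reach that level; inactive = mean lysis activity below 80%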
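Schedule: static 4 h at 37 °C with compound, 1 h detection; system: C. neoformans cells; benchmarks: Clomiphene as positive control; buffer or medium: fresh YPD medium; measure: luminescence rise reflecting yeast cell lysis; measured by: luminescent adenylate kinase detection reagent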
HIV Env fusion: inhibitors of HIV Env-mediated cell fusion; HeLa-JRFL Env/CEM21 cell fusion, luciferase; inhibition, % at 12.3 µM; 360,000 tested, 1.1% active;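 active = mean replicate inhibition score of at least 50 and every replicate individually at or above 50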
esBAF inh: inhibitors of esBAF chromatin remodeling in mouse ES cells; Bmi1-luciferase knock-in reporter, 24 h; 100% = twice the neutral-well signal; reporter increase, % at 12.5 µM; 350,000 tested, 2% active; in the data active = activation above about 40%;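 note: a rise in the Bmi1 reporter signal indicates esBAF inhibition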
ERAP1 inh: ERAP1 (human) enzyme inhibition. Q9NZ08. recombinant ERAP1, Leu-AMC fluorescence, 60 min. inhibition, % at 10.7 µM. 340,000 tested, 0.15% active. AID 652197;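 active = mean replicate inhibition of at least 30%, or all replicates individually reaching that 30% level; inactive = mean below 30% and not every replicate reaching it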
Target sequence (Q9NZ08 whole entry, looked up): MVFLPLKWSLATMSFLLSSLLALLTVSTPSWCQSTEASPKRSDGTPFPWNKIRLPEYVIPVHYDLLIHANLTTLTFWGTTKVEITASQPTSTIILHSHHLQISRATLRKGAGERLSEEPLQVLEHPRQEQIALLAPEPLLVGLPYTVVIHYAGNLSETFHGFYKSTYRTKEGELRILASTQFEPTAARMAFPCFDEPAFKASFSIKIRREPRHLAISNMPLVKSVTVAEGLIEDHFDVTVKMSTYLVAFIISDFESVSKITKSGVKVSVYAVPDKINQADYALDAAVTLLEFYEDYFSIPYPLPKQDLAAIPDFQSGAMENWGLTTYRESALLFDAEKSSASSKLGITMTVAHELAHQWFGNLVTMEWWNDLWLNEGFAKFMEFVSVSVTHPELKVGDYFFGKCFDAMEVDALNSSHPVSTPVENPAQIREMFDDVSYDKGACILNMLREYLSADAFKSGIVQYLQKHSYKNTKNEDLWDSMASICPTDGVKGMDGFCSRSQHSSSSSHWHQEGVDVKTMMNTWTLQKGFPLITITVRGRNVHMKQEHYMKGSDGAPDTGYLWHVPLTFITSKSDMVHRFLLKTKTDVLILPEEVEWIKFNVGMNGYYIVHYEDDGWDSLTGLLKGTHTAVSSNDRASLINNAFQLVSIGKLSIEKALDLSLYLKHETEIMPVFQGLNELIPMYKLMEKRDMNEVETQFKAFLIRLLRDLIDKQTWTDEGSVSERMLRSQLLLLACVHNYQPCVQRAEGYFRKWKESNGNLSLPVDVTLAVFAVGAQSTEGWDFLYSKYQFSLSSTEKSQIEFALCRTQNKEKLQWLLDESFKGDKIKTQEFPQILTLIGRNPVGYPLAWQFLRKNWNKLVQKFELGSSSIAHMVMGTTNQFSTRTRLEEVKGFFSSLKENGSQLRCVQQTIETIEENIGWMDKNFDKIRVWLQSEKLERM
MITF act: increases MITF-driven TRPM1 promoter luciferase signal; AID 588334; 300,000 tested, 0.75% active; activation, % at 12.5 µM; SK-MEL-5 TRPM1-promoter luciferase, 24 h; % of positive control, neutral wells = 0;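 active = mean activation of at least 80% with every replicate also reaching 80%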
Wnt bcat act: activates Wnt/beta-catenin signaling in a reporter cell assay | activator, plate reader | activation, % at 9.35 µM | 300,000 tested, 1.2% active | AID 743398; in the data active = activation above about 30%, passing the limit was not always enough
Of the large screens only hits and unclear results are named; the others gave an inactive call. Most compounds without a hit are left out; they make up all but 3.5% or so of the library.

CC(=O)c1ccc(NC(=O)CSc2nnc(Cn3cnc4ccccc43)o2)cc1	none
c1cncc(-c2noc(-c3ccc4ccccc4c3)n2)c1	none
Cn1c(SCc2ccc(C#N)cc2Cl)nc2ccccc21	esBAF inh 87, MITF act inconclusive (no result: HIV Env fusion, ERAP1 inh, Wnt bcat act)
O=C(NC1CCCCC1)c1cc(-c2ccccc2Cl)on1	esBAF inh 57.1, MITF act 109.7 (no result: Cneo AK release)
CC(=O)Oc1ccc([C@@H]2COc3c(ccc4c3C=CC(C)(C)O4)C2)c(OC(C)=O)c1	esBAF inh 49.9 (no result: HIV Env fusion)
c1cncc(Nc2nc(-c3cccnc3)cs2)c1	none (no result: Cneo AK release, esBAF inh, ERAP1 inh, Wnt bcat act)
O=C(CSc1nncs1)Nc1ccc(N2CCCCC2)cc1	esBAF inh 57 (no result: HIV Env fusion)
Cc1ccccc1/C=C1\CCCc2ccccc2C1=O	esBAF inh 82.0, Wnt bcat act 77.4 (no result: ERAP1 inh, MITF act)
CC(C)CC#Cc1cnc2c(c1)C(=O)N([C@@H](C)CO)C[C@H](C)[C@H](CN(C)C(=O)c1ccc3c(c1)OCO3)O2	Cneo AK release 85.2 (no result: MITF act, Wnt bcat act)
COc1ccc(OC)c(NC(=O)C(C)OC(=O)c2cc3ccccc3[nH]2)c1 (stereo unspecified)	HIV Env fusion 58.2
O=C(C[C@@H]1C[C@@H]2c3cc(NS(=O)(=O)c4ccccc4)ccc3O[C@@H]2[C@@H](CO)O1)N1CCCCC1	none (no result: HIV Env fusion, MITF act, Wnt bcat act)
Oc1ccc(Nc2ncnc3c2oc2ccccc23)cc1	none
COCC(=O)Nc1ccc2c(c1)[C@@H]1C[C@H](CC(=O)N3CCc4ccccc4C3)O[C@@H](CO)[C@@H]1O2	none (no result: HIV Env fusion, MITF act, Wnt bcat act)
Cc1ccc(-n2c(C)cc(C(=O)CSc3nnnn3C)c2C)cc1	Wnt bcat act 62.5 (no result: ERAP1 inh)
CSc1ncc(C(=O)Nc2ccc(C(C)=O)cc2)c(-c2ccccc2)n1	esBAF inh 61
CC(C)NC(=O)Nc1ccc2c(c1)C(=O)N([C@@H](C)CO)C[C@@H](C)[C@@H](CN(C)C(=O)NC1CCCCC1)OCCCC[C@H](C)O2	Cneo AK release 91.7 (no result: esBAF inh, MITF act, Wnt bcat act)
O=C(Nc1ccc(Br)cn1)c1ccc(Cl)s1	esBAF inh 60, Wnt bcat act 35
CN1CCN(C(=O)c2cc(COc3c(F)cccc3F)on2)CC1c1ccccc1 (stereo unspecified)	none
C[C@H](CO)N1C[C@H](C)[C@@H](CN(C)C(=O)Nc2ccccc2)Oc2cc(C#CC3(O)CCCC3)ccc2S1(=O)=O	none (no result: MITF act, Wnt bcat act)
C[C@@H]1CCCCO[C@H](CN(C)Cc2ccc(C(F)(F)F)cc2)[C@H](C)CN([C@@H](C)CO)C(=O)c2cc(NC(=O)Nc3ccccc3)ccc2O1	none (no result: ERAP1 inh, MITF act, Wnt bcat act)
CO[C@H]1CN(C)C(=O)c2ccc(NC(C)=O)cc2OC[C@@H](C)N(C(=O)Cc2cccnc2)C[C@@H]1C	none (no result: MITF act, Wnt bcat act)
COc1ccc2[nH]c(=O)c(-c3nnn(-c4ccccc4)n3)cc2c1	esBAF inh 58
CN1C(=O)c2cc(NC(=O)Nc3ccccc3F)ccc2OC[C@@H]2O[C@@H](CC(=O)NCCc3ccncc3)CC[C@@H]21	none (no result: MITF act, Wnt bcat act)
O=C(NC[C@@H]1N[C@@H](CO)[C@@H]1c1ccc(-c2ccccc2F)cc1)c1ccccn1	none (no result: HIV Env fusion, MITF act, Wnt bcat act)
CCCN1C(=O)C(O)(C2CC(=O)CC(C)(C)O2)c2ccccc21 (stereo unspecified)	Cneo AK release 126.1 (no result: HIV Env fusion, ERAP1 inh)
O=C(C[C@H]1C[C@H]2c3cc(NC(=O)Nc4ccc(F)cc4)ccc3O[C@H]2[C@@H](CO)O1)NC1CCCCC1	none (no result: ERAP1 inh, MITF act, Wnt bcat act)
CN1C(=O)c2cc(NC(=O)NC3CCCC3)ccc2OC[C@H]2O[C@@H](CC(=O)O)CC[C@@H]21	none (no result: HIV Env fusion, MITF act, Wnt bcat act)
COc1ccc(C#Cc2ccc3c(c2)[C@H]2[C@H](CCN2S(=O)(=O)c2ccccc2C)[C@H](CO)N3C)cc1	none (no result: HIV Env fusion, MITF act, Wnt bcat act)
Cn1c(=O)n(CCOc2ccccc2Cl)c2ccccc21	esBAF inh 78.1 (no result: HIV Env fusion, ERAP1 inh)
CN1C(=O)SC(Nc2ccccc2)C1=O (stereo unspecified)	none (no result: HIV Env fusion, Wnt bcat act)
Cc1cc(C)n(-c2ccc(C(=O)Nc3nc4ccccc4s3)cc2)n1	esBAF inh 43.7, Wnt bcat act inconclusive (no result: HIV Env fusion, ERAP1 inh)
CC(C)NC(=O)Nc1ccc2c(c1)C(=O)N([C@@H](C)CO)C[C@@H](C)[C@H](CN(C)Cc1ccc(C(=O)O)cc1)OCCCC[C@@H](C)O2	none (no result: MITF act, Wnt bcat act)
O=[N+]([O-])c1ccc(O)c(-c2cc(C(F)(F)F)nc(-c3ccccc3)n2)c1	HIV Env fusion 60
CCC(Sc1nc2ccccc2c(=O)[nH]1)C(=O)Nc1ccc(C(C)=O)cc1 (stereo unspecified)	esBAF inh 70.2
O=C(CCc1ccccc1)Nc1ccccc1	none (no result: Cneo AK release, esBAF inh)
O=C(COC(=O)[C@H](Cc1c[nH]c2ccccc12)NC(=O)c1ccc(Cl)cc1)Nc1ccc2c(c1)OCO2	esBAF inh inconclusive (no result: ERAP1 inh, Wnt bcat act)
CSc1ccccc1OCc1cc(C(=O)N[C@H]2CCCCNC2=O)no1	esBAF inh 65.9, MITF act 96.2
C[C@@H]1CCCCO[C@@H](CN(C)Cc2ccc(C(F)(F)F)cc2)[C@@H](C)CN([C@@H](C)CO)C(=O)c2cc(NC(=O)Nc3cccc4ccccc34)ccc2O1	none (no result: ERAP1 inh, MITF act, Wnt bcat act)
N#CCC(=O)Nc1ccc(C(=O)OCC(=O)NC(=O)Nc2ccc3c(c2)OCCO3)cc1	esBAF inh 61 (no result: HIV Env fusion)
CC(C)NC(=O)Nc1ccc2c(c1)C(=O)N([C@@H](C)CO)C[C@H](C)[C@H](CN(C)Cc1ccncc1)O2	none (no result: HIV Env fusion, MITF act, Wnt bcat act)
O=C(O)C1=C[C@H](c2ccc3c(c2)Cc2ccccc2-3)C[C@H](OCCCCO)O1	none (no result: esBAF inh, MITF act, Wnt bcat act)
COCC(=O)N1C[C@H](C)[C@@H](OC)CN(C)C(=O)c2cc(NC(=O)c3cnccn3)ccc2OC[C@H]1C	none (no result: HIV Env fusion, MITF act, Wnt bcat act)
CC(=O)Nc1ccc2nc(C3CC3)n(Cc3ccc(Cl)cc3)c(=O)c2c1	esBAF inh 74.9 (no result: Cneo AK release, ERAP1 inh)
C[C@H]1CCCCO[C@H](CN(C)Cc2ccccc2)[C@@H](C)CN([C@@H](C)CO)C(=O)c2cc(NS(=O)(=O)c3ccc(Cl)cc3)ccc2O1	none (no result: MITF act, Wnt bcat act)
COc1ccc(-c2cc(C(=O)NC3CCCC3)no2)cc1OC	none (no result: Cneo AK release, HIV Env fusion, esBAF inh, ERAP1 inh, Wnt bcat act)
O=C(CSc1nc2ccccc2[nH]1)c1ccc2c(c1)OCO2	Wnt bcat act 54.4 (no result: ERAP1 inh, MITF act)
COc1ccc2[nH]c(=O)c(CNc3cccc(C)c3)cc2c1	esBAF inh 56.1 (no result: HIV Env fusion, ERAP1 inh, Wnt bcat act)
O=C(O)/C=C/C(=O)Nc1cccnc1	none (no result: Cneo AK release, HIV Env fusion, esBAF inh, ERAP1 inh, Wnt bcat act)
O=C(CN1CCOCC1)Nc1ccc(Cl)c(Cl)c1	none (no result: HIV Env fusion, Wnt bcat act)
